Data from ChEMBL document CHEMBL3853270, “Influence of Birch Bark Triterpenes on Keratinocytes and Fibroblasts from Diabetic and Nondiabetic Donors” (2016).
Activity calls are given as the source filed them. The calls are words filed in the database; no cut-off is given here.

What was measured:
Keratinocyte [1] = assay: Effect on pro-inflammatory related gene expression in non-diabetic adult human primary keratinocytes assessed as TNF mRNA levels at 1.96 uM after 6 hrs by qPCR analysis; format: functional
[2] = target: Ras-related C3 botulinum toxin substrate 1 (Homo sapiens) (UniProt P63000); assay: Activation of Rac1 in human diabetic primary keratinocytes at 10 nM after 20 mins by immunoblot method
Method in brief: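 Primary keratinocytes from a diabetic adult donor (NHK-d), exposed 20 min. Lysed in glycerol/Tris pH 7.4/NaCl/NP-40/MgCl2/PMSF buffer and cleared at 4 °C. Supernatant incubated 1 h at 4 °C with glutathione-sepharose beads carrying GST-PAK to pull down active GTP-bound Rac1. Blotted on a 13% gel, probed with anti-Rac1 (1:2.000) and detected by ECL; total Rac1 also measured. CNF1 (2 nM) positive control, n = 3.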

Fibroblast [3] = assay: Effect on growth factor related gene expression in non-diabetic adult human primary fibroblasts assessed as VEGFA mRNA levels at 9.81 uM after 6 hrs by qPCR analysis; format: functional
Method in brief: (§1)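 Primary human dermal fibroblasts (young or adult nondiabetic, adult diabetic donor) were treated for 6 h against a 0.1% DMSO solvent control. RNA from 320 000 cells per sample was measured by Fluidigm Biomark high-throughput qPCR. Values are fold change relative to solvent control, from four independent experiments, with SD. One-way ANOVA with Bonferroni post-test was applied.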

Fibroblast [4] = assay: Effect on growth factor related gene expression in non-diabetic young human primary fibroblasts assessed as GDF15 mRNA levels at 1.96 uM after 6 hrs by qPCR analysis; format: functional; method in brief: as §1
Fibroblast [5] = assay: Effect on pro-inflammatory related gene expression in non-diabetic adult human primary fibroblasts assessed as IL1B mRNA levels at 9.81 uM after 6 hrs by qPCR analysis; format: functional
[6] = Effect on wound healing activity in diabetic adult human primary fibroblasts assessed as upregulation of soluble VCAM1 protein levels at 1.96 uM after 24 hrs by bead-based suspension array analysis; format: functional; conditions: Fibroblast
[7] = target: Cell division control protein 42 homolog (Homo sapiens) (UniProt P60953); assay: Activation of Cdc42 in human diabetic primary keratinocytes at 10 nM after 20 mins by immunoblot method
Method in brief: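 Keratinocytes from a diabetic adult donor; incubation 3 h for RhoA, 20 min for Cdc42 and Rac1. Lysates made in glycerol/Tris pH 7.4/NaCl/NP-40/MgCl2/PMSF buffer, spun at 4 °C. Active GTP-bound form pulled down on glutathione-sepharose with GST-Rhotekin (RhoA) or GST-PAK (Cdc42, Rac1) for 1 h at 4 °C. Total and pulled-down protein read by immunoblot with ECL; n = 3.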

Fibroblast [8] = assay: Effect on antioxidant related gene expression in diabetic adult human primary fibroblasts assessed as NFE2L2 mRNA levels at 9.81 uM after 6 hrs by qPCR analysis; format: functional
Fibroblast [9] = assay: Effect on chemokines related gene expression in non-diabetic adult human primary fibroblasts assessed as WDR26 mRNA levels at 1.96 uM after 6 hrs by qPCR analysis; format: functional
Keratinocyte [10] = assay: Effect on AQP3 mRNA expression levels in diabetic adult human primary keratinocytes at 9.81 uM after 6 hrs by qPCR analysis; format: functional
Method in brief: (§2)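 Primary keratinocytes from nondiabetic young and adult and diabetic adult donors; 400 000 cells per sample, 6 h exposure at 1.96 or 9.81 μM. RNA extracted and read on a high-throughput qPCR chip. Results are fold change versus 0.1% DMSO solvent control from 5−7 independent experiments over two donors per group, SD, one-way ANOVA with Bonferroni post-test.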

Fibroblast [11] = assay: Effect on growth factor related gene expression in non-diabetic adult human primary fibroblasts assessed as VEGFA mRNA levels at 1.96 uM after 6 hrs by qPCR analysis; format: functional; method in brief: as §1
Keratinocyte [12] = assay: Effect on cellular connection related gene expression in non-diabetic young human primary keratinocytes assessed as CLDN4 mRNA levels at 9.81 uM after 6 hrs by qPCR analysis; format: functional
Keratinocyte [13] = assay: Effect on ECM related gene expression in diabetic adult human primary keratinocytes assessed as FBN1 mRNA levels at 9.81 uM after 6 hrs by qPCR analysis; format: functional; method in brief: as §2
Fibroblast [14] = assay: Effect on pro-inflammatory related gene expression in non-diabetic adult human primary fibroblasts assessed as PTGS2 mRNA levels at 1.96 uM after 6 hrs by qPCR analysis; format: functional
Keratinocyte [15] = assay: Effect on antiinflammatory related gene expression in non-diabetic adult human primary keratinocytes assessed as NFKBIA mRNA levels at 9.81 uM after 6 hrs by qPCR analysis; format: functional; method in brief: as §2
Keratinocyte [16] = assay: Effect on transcription factor related gene expression in non-diabetic young human primary keratinocytes assessed as JUN mRNA levels at 9.81 uM after 6 hrs by qPCR analysis; format: functional
Fibroblast [17] = assay: Effect on antioxidant related gene expression in non-diabetic adult human primary fibroblasts assessed as SOD2 mRNA levels at 9.81 uM after 6 hrs by qPCR analysis; format: functional
Keratinocyte [18] = assay: Effect on pro-inflammatory related gene expression in diabetic adult human primary keratinocytes assessed as IL1R1 mRNA levels at 1.96 uM after 6 hrs by qPCR analysis; format: functional
Fibroblast [19] = assay: Effect on chemokines related gene expression in non-diabetic adult human primary fibroblasts assessed as WDR26 mRNA levels at 9.81 uM after 6 hrs by qPCR analysis; format: functional
Keratinocyte [20] = assay: Effect on cellular connection related gene expression in non-diabetic young human primary keratinocytes assessed as CLDN4 mRNA levels at 1.96 uM after 6 hrs by qPCR analysis; format: functional
[21] = Effect on wound healing activity in non-diabetic adult human primary keratinocytes assessed as upregulation of IL8 protein levels at 1.96 uM after 24 hrs by bead-based suspension array analysis; format: functional; conditions: Keratinocyte
Fibroblast [22] = assay: Effect on pro-inflammatory related gene expression in non-diabetic young human primary fibroblasts assessed as IL6 mRNA levels at 9.81 uM after 6 hrs by qPCR analysis; format: functional
Keratinocyte [23] = assay: Effect on growth factor related gene expression in non-diabetic adult human primary keratinocytes assessed as VEGFA mRNA levels at 1.96 uM after 6 hrs by qPCR analysis; format: functional
Method in brief: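 Primary human keratinocytes (nondiabetic young or adult, diabetic adult donors) were exposed to compound for 6 h, with 0.1% DMSO as solvent control. Total RNA came from 400 000 cells per sample and was assayed on a Fluidigm Biomark high-throughput qPCR chip. Results are fold change vs solvent control, from 2−4 independent experiments on two donors per group, with SD. Groups were compared by one-way ANOVA with Bonferroni post-test.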

Fibroblast [24] = assay: Effect on antioxidant related gene expression in non-diabetic adult human primary fibroblasts assessed as SOD2 mRNA levels at 1.96 uM after 6 hrs by qPCR analysis; format: functional
Fibroblast [25] = assay: Effect on growth factor related gene expression in diabetic adult human primary fibroblasts assessed as GDF15 mRNA levels at 9.81 uM after 6 hrs by qPCR analysis; format: functional; method in brief: as §1
Fibroblast [26] = assay: Effect on pro-inflammatory related gene expression in non-diabetic young human primary fibroblasts assessed as IL1B mRNA levels at 1.96 uM after 6 hrs by qPCR analysis; format: functional
Keratinocyte [27] = assay: Effect on transcription factor related gene expression in diabetic adult human primary keratinocytes assessed as JUN mRNA levels at 1.96 uM after 6 hrs by qPCR analysis; format: functional

Cell division control protein 42 homolog (Homo sapiens), sequence (P60953 whole entry, looked up): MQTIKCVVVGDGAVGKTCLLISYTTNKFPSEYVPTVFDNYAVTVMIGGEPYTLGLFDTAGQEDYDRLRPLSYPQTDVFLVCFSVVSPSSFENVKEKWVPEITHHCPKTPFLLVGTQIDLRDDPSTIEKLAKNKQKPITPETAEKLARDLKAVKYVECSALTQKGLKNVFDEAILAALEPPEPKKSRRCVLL

## C=C(C)[C@@H]1CC[C@]2(CO)CC[C@]3(C)[C@H](CC[C@@H]4[C@@]5(C)CC[C@H](O)C(C)(C)[C@@H]5CC[C@]43C)[C@@H]12 [BETULIN]
Keratinocyte [1]
  fold change (FC): 3.8
[2]
  Activity: Active
Fibroblast [3]
  fold change (FC): 2
Fibroblast [4]
  fold change (FC): 3.7
Fibroblast [5]
  fold change (FC): 214
[6]
  Activity: Active
[7]
  Activity: Active
Fibroblast [8]
  fold change (FC): 1.5
Fibroblast [9]
  fold change (FC): 0.9
Keratinocyte [10]
  fold change (FC): 0.8
Fibroblast [11]
  fold change (FC): 1.4
Keratinocyte [12]
  fold change (FC): 1.9
Keratinocyte [13]
  fold change (FC): 2.5
Fibroblast [14]
  fold change (FC): 146
Keratinocyte [15]
  fold change (FC): 1.9
Keratinocyte [16]
  fold change (FC): 1.8
Fibroblast [17]
  fold change (FC): 18
Keratinocyte [18]
  fold change (FC): 0.8
Fibroblast [19]
  fold change (FC): 1.3
Keratinocyte [20]
  fold change (FC): 1.5
[21]
  Activity: Active
Fibroblast [22]
  fold change (FC): 55
Keratinocyte [23]
  fold change (FC): 1.3
Fibroblast [24]
  fold change (FC): 18
Fibroblast [25]
  fold change (FC): 1.8
Fibroblast [26]
  fold change (FC): 3.3
Keratinocyte [27]
  fold change (FC): 1.2
